Screens from PubChem.
Rows were chosen to be rich in hits. Some 3.8% of all compounds tested hit in one or more screens of this group.
RAM network inh: inhibitors of the yeast RAM network, primary screen, dse1pr::URA3 reporter, 5-FOA selection | S. cerevisiae dse1pr::URA3 reporter, 5-FOA growth OD615, 2 d; analog-sensitive cbk1-as2 kinase mutant strain | inhibition, % at 50 µM | 190,000 tested, 1.8% active;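 active = inhibition above a set limit, 3 SD over mean compound inhibition, cut at about 8.4% in these data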;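 note: 0% = DMSO-only wells with no growth and 100% = 10 µM 1-NA-PP1 full growth; inhibition rescues growth on 5-FOA so higher OD means more RAM inhibition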
NPY-Y2 PAM-ag: NPY-Y2 potentiators or agonists, primary screen, cell-based; Neuropeptide Y receptor type 2 (Homo sapiens), P49146; cells expressing NPY-Y2, potentiator/agonist read-out; activation, % at 3.6 µM; 220,000 tested, 0.45% active; in the data active = activation above about 27%;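 note: cells stimulated with NPY near EC25 plus isoproterenol at EC100; 0% = vehicle plus submaximal agonist and 100% = vehicle plus saturating agonist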
Target sequence (P49146 whole entry, looked up): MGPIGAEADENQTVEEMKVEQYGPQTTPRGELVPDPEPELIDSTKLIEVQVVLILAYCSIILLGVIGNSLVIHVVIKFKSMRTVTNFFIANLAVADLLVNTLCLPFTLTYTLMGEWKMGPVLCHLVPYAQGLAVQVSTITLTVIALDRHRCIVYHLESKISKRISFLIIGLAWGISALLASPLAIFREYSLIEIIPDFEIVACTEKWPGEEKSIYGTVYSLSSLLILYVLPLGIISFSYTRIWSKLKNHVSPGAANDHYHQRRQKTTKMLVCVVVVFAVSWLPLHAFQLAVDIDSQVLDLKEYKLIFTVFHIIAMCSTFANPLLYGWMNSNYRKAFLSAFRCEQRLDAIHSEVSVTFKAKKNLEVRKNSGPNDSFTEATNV
NPY Y1 blocker: NPY-Y1 receptor antagonists, primary screen, cell-based; Neuropeptide Y receptor type 1 (Homo sapiens), P25929; HEK293-CNG Y1 cells, membrane potential fluorescence; NPY at EC95, then isoproterenol; inhibition, % at 3.6 µM; 200,000 tested, 1% active;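 active = inhibition above the campaign mean inhibition of all tested compounds plus 3 SD, cut at about 20% in these data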;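 note: 0% = DMSO wells given NPY plus isoproterenol and 100% = isoproterenol alone without NPY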
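material = HEK293 cells with Y1 receptor plus CNG channel | also added = NPY 25 nM then isoproterenol 1 µM plus Ro 20-1724 25 µM | schedule = dye 3 h, compound 60 min room temperature, stimulation 45 min | measured by = membrane potential fluorescence | benchmarks = high control isoproterenol alone, low control NPY with isoproterenol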
NPY Y2 blocker: NPY-Y2 receptor antagonists, primary screen, cell-based. Neuropeptide Y receptor type 2 (Homo sapiens), P49146. AID 793, 2007. 140,000 tested, 0.99% active. NPY-Y2 expressing cells, antagonist mode. inhibition, % at 2.7 µM;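 note: 0% = vehicle with agonist challenge and 100% = reference antagonist with challenge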
INS promoter inh: inhibitors of insulin promoter-driven GFP, primary screen, imaging, TRM-6 cells, eGFP reporter, cell count | reporter expression induced with tamoxifen | inhibition, % at 2 µM | 130,000 tested, 0.9% active | AID 1273, 2008;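 active = inhibition above the mean plus 3 SD, with well images judged a real hit on visual review, cut at about 60% in these data, passing the limit was not always enough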
NPY-Y1 PAM-ag: NPY-Y1 receptor potentiators or agonists, primary screen, cell-based; activation, % at 3.6 µM; AID 1304, 2008; NPY-Y1 expressing cells, potentiator/agonist activation; Neuropeptide Y receptor type 1 (Homo sapiens), P25929; 220,000 tested, 0.37% active; in the data active = activation above about 33%, passing the limit was not always enough;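 note: cells stimulated with NPY at EC10 then isoproterenol at EC100; 0% = low agonist plus stimulus and 100% = saturating agonist plus stimulus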
NPY-Y1 ant conf: NPY-Y1 receptor antagonists, retest of hits, confirmation, HEK293-CNG cells, membrane potential fluorescence, triplicate. cAMP; NPY challenge against isoproterenol-raised cAMP. shares compounds with NPY Y1 blocker. AID 1254, 2008. inhibition, % at 3.6 µM. 1,200 tested, 21% active; in the data active = inhibition above about 20%;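 note: 0% = vehicle with agonist plus stimulus and 100% = stimulus alone without agonist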
NPY2 antag ctr: NPY-Y2 receptor antagonists, selectivity check, confirmation, counter-screen for NPY-Y1 antagonist project, HEK293-CNG cells, membrane potential fluorescence, triplicate | shares compounds with NPY Y1 blocker | antagonism; cells given NPY, then isoproterenol | inhibition, % at 3.6 µM | 1,200 tested, 28% active | AID 1255, 2008;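 note: 0% = DMSO with agonist challenge and 100% = reference antagonist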
Active calls of the source: *; nt = no result shown. Cut-off read from the data, not from the text of the source, unless noted: active = inhibition above about 17%; inactive = the rest.

SMILES	RAM network inh	NPY-Y2 PAM-ag	NPY Y1 blocker	NPY Y2 blocker	INS promoter inh	NPY-Y1 PAM-ag	NPY-Y1 ant conf	NPY2 antag ctr
O=C(Cc1cccs1)N(CC1CCCO1)C1(C(=O)NC2CCCC2)CCCCC1 (stereo not given)	1	-10	36*	nt	nt	-17	14	8
Clc1ccc(-c2nnc(-c3ccccc3Cl)o2)cc1	2	-4	25*	7	nt	-12	8	8
CCOC(=O)CN1C(=O)N[C@H](c2ccc(Br)cc2)C(C(C)=O)=C1C	-1	-9	24*	11	5	-16	4	6
CCOC(=O)Cn1nnnc1CN1CCN(c2ccc(OC)cc2)CC1	1	-10	-3	nt	nt	8	nt	nt
CSc1ncc2ncn(C3OC(CO)C(O)C3O)c2n1 (stereo not given)	nt	-1	nt	nt	nt	13	nt	nt
COC(=O)CC1C(=O)NCCN1C(=S)NC(=O)c1sc2ccccc2c1Cl (stereo not given)	-1	-4	1	nt	-33	-10	nt	nt
Cc1ccc2[nH]c3c(NCCCN4CCCC4=O)ncnc3c2c1	0	-8	8	2	55	-22	nt	nt
O=C(Nc1nnc(COc2ccc(F)cc2)s1)c1cccs1	2	4	10	1	-13	-12	nt	nt
COC(=O)c1c(NC(=O)CSc2nnnn2-c2ccccc2)sc2c1CCC(C)C2 (stereo not given)	2	9	20*	14	18	-34	12	14
Cc1cc(C(=O)CSc2nc3ccccc3[nH]2)c(C)n1CC1CCCO1 (stereo not given)	0	9	26*	5	-5	-45	42*	16
COc1ccc(-n2cnnc2SCC(=O)Nc2cc(C)on2)cc1	2	1	0	nt	39	0	nt	nt
CCOC(=O)c1c(C)n(-c2ccc(C)cc2)c2ccc(OCC(O)CNCC3CCCO3)cc12 (stereo not given)	-1	-36	59*	nt	-38	-124	62*	72*
O=C1CN(C(=O)c2ccco2)C(c2ccccc2)c2cc(Cl)ccc2N1 (stereo not given)	2	-3	4	0	10	13	nt	nt
CCc1nn2cc(-c3ccccc3)nc2s1	-1	11	28*	1	-27	4	-1	0
CC(C)c1ccc(NC(=O)C(c2ccc3c(c2)OCO3)N2CCN(C(=O)c3ccco3)CC2)cc1 (stereo not given)	-1	-4	-1	1	nt	10	nt	nt
N=c1c2c3c(sc2nc2n1CCCCC2)CCCCC3	0	8	20*	9	0	10	2	6
C=CCn1c(=O)c(C(=O)Nc2cccnc2)c(O)c2ccccc21	0	8	-3	5	20	-19	nt	nt
C/C(CC(=O)Nc1cccc(Cl)c1C)=N\NC(=O)Cc1csc(N)n1	0	1	3	nt	nt	4	nt	nt
O=C(c1c[nH]c2ccc(S(=O)(=O)N3CCOCC3)cc2c1=O)N1CCCC1	2	17	4	0	nt	12	nt	nt
c1ccc2c(c1)CC/C2=N/Nc1nc2ccccc2[nH]1	2	-11	26*	nt	nt	-37	20*	21*
COc1ccc(-c2noc(CCCOc3ccccc3)n2)cc1OC	0	-27	25*	13	-22	-39	13	13
Cc1cc(C(=O)COc2ccccc2C(N)=O)c(C)n1C	2	-13	1	nt	nt	-9	nt	nt
O=C(CCCOc1ccc(Cl)cc1Cl)N1CCN(c2ccccn2)CC1	1	-14	24*	11	-4	-28	8	11
O=C(NC(=S)NCc1ccccc1)c1ccc2c(c1)OCO2	-1	-7	21*	9	nt	-12	9	9
COc1ccc(-c2cc3ccccc3[nH]2)cc1	nt	18	nt	nt	nt	24	nt	nt
SMILES	RAM network inh	NPY-Y2 PAM-ag	NPY Y1 blocker	NPY Y2 blocker	INS promoter inh	NPY-Y1 PAM-ag	NPY-Y1 ant conf	NPY2 antag ctr
CCOC(=O)c1c(C)n(-c2ccc(C)cc2)c2ccc(OCC(O)CNCCCO)cc12 (stereo not given)	2	-56	29*	nt	nt	-71	36*	41*
CCCCNC(=O)c1onc(CSc2cccc(OCC)c2)c1C(=O)O	3	-30	22*	16	nt	-46	15	14
COc1ccc(OC)c(NC(=O)CCC(=O)N(Cc2ccc(OC)c(OC)c2)c2nccs2)c1	-1	-13	-1	nt	nt	2	nt	nt
Cc1ccccc1Nc1scc(-c2ccc(Cl)cc2)[n+]1-c1ccccc1C	4	-4	36*	nt	-14	-6	9	11
Cc1ccc(C(=O)N2c3ccccc3N(Cc3ccccc3)C(=O)C2(C)C)cc1	3	35	30*	10	23	-40	13	7
CCc1nc(N2CCN(C(=O)c3ccccc3)CC2)c2c3c(sc2n1)CCCC3	0	-8	22*	nt	nt	-21	9	10
CCOC(=O)c1c(C)n(-c2ccc(C)cc2)c2ccc(O)c(CN(C)C)c12	4	-14	51*	nt	-53	-43	52*	55*
O=C1CCCC(=O)C1Sc1ccc(Cl)cc1	3	6	-3	nt	nt	-1	nt	nt
Clc1nc(CN2CCOCC2)nc2sc3c(c12)CCC3	2	-5	-4	nt	nt	-17	nt	nt
CN(C(=O)CO/N=C/c1ccc(Cl)cc1)c1ccccc1	-2	0	2	nt	nt	2	nt	nt
COc1cccc(C(=O)C2CCCN(Cc3cccn3-c3ccccn3)C2)c1 (stereo not given)	1	-37	37*	nt	nt	-46	35*	30*
C=CCc1cc(C)ccc1OCCOCCn1ccnc1	2	-6	4	5	-23	-12	nt	nt
CCc1cc(-c2[nH]ncc2-c2ccc3c(c2)OCO3)c(O)cc1O	0	10	20*	1	-4	16	21*	0
CCCCN1Cc2cc(C(=O)c3cc(F)ccc3O)cnc2NC1=O	3	-3	22*	3	nt	-33	0	2
O=C1C2CC=C(Cl)CC2C(=O)N1CC1OCCc2ccccc21 (stereo not given)	-1	-31	16	11	-34	-70	nt	nt
Cc1ccc(OCCOC(=O)Cn2nc(C)c([N+](=O)[O-])c2C)cc1	2	-9	12	nt	36	-6	nt	nt
COc1cccc(NC(=O)NC(C)C2CC3CCC2C3)c1 (stereo not given)	4	-16	24*	nt	nt	-9	3	34*
